# Experiment: Inhibition of collagenase type 5
# Procedure, shortened: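 Collagenase type V ([…]) with a 20 µg/mL enzyme solution is preincubated with samples in 4% MeOH at 37 °C for 10 min. Fluorogenic substrate MOCAc-Pro-Leu-Gly-Leu-A2pr(Dnp)-Ala-Arg-NH2 (5 µM solution) is then added. Fluorescence (ex 320, em 405 nm) is read during 1 h at 37 °C. Phosphoramidon is the positive control.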
row,SMILES,IC50
1,O=C(/C=C/c1ccc(O)c(O)c1)O[C@@H]1C[C@](O)(C(=O)O)C[C@@H](OC(=O)/C=C/c2ccc(O)c(O)c2)[C@H]1O,23.6 µM
2,O=C(/C=C/c1ccc(O)c(O)c1)O[C@@H]1[C@H](O)C[C@@](O)(C(=O)O)C[C@H]1OC(=O)/C=C/c1ccc(O)c(O)c1,37.2 µM
3,O=C(/C=C/c1ccc(O)c(O)c1)O[C@@H]1[C@H](OC(=O)/C=C/c2ccc(O)cc2)C[C@@](OC(=O)/C=C/c2ccc(O)cc2)(C(=O)O)C[C@H]1OC(=O)/C=C/c1ccc(O)c(O)c1,14.2 µM
4,CC(C)C[C@H](NP(=O)(O)O[C@@H]1O[C@@H](C)[C@H](O)[C@@H](O)[C@H]1O)C(=O)N[C@@H](Cc1c[nH]c2ccccc12)C(=O)O [PHOSPHORAMIDON],0.6 µM

# Second part, the compound after the results:
row,IC50,SMILES
1,19.1 µM,O=C(/C=C/c1ccc(O)c(O)c1)O[C@@H]1C[C@](O)(C(=O)O)C[C@@H](OC(=O)/C=C/c2ccc(O)c(O)c2)[C@H]1OC(=O)/C=C/c1ccc(O)cc1
2,5.8 µM,COC(=O)[C@]1(O)C[C@@H](OC(=O)/C=C/c2ccc(O)c(O)c2)[C@@H](O)[C@H](OC(=O)/C=C/c2ccc(O)c(O)c2)C1
3,26.6 µM,COC(=O)[C@]1(O)C[C@@H](O)[C@@H](OC(=O)/C=C/c2ccc(O)c(O)c2)[C@H](OC(=O)/C=C/c2ccc(O)c(O)c2)C1
4,16.2 µM,"COC(=O)[C@@]1(O)C[C@@H](O)[C@H](OC(=O)/C=C/c2ccc(O)c(O)c2)[C@H](OC(=O)/C=C/c2ccc(O)c(O)c2)C1 [3,4-O-TRANS-CAFFEOYLQUINIC ACID METHYL ESTER]"
5,82.7 µM,O=C(O)/C=C/c1ccc(O)c(O)c1 [CAFFEIC ACID]
6,> 500 µM,O=C(O)[C@]1(O)C[C@@H](O)[C@@H](O)[C@H](O)C1 [QUINIC ACID]

# — ChEMBL document CHEMBL1158774, “Collagenase inhibitory quinic acid esters from Ipomoea pes-caprae” (J Nat Prod, 2005)
